Compounds with a hit are over-represented: about 2.9% of the library has one in this group of screens.
S100A4 MyoIIA: inhibitors of human S100A4 binding to myosin IIA peptide; actives 0.14% (n = 360,000); inhibition, % at 10.7 µM; S100A4/TAMRA-MyoIIA peptide fluorescence polarization; P26447;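 active = mean inhibition of at least 70% across replicates, with every replicate also reaching that level; inconclusive = mean inhibition reaches 70% but some replicates fall short; inactive = mean inhibition below 70%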
Target sequence (P26447 whole entry, looked up): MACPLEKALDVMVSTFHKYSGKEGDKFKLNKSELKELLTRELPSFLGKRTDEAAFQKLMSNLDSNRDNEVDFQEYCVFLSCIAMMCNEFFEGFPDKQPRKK
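Material: S100A4 monomer (human). Medium: Calcium-containing HEPES buffer, pH 7.2. Probe or stimulus: labelled myosin peptide probe, 5 nM. Compound dosing: one concentration per compound. Timing: polarization read 5 min after assay mix addition, stable 5–60 min. Benchmarks: DMSO as neutral control, TFP as positive control.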
SIRT5 block: sirtuin-5 (human) deacylase inhibition. Purified SirT5, succinyl-peptide AMC, trypsin-coupled fluorescence. inhibition, % at 15 µM. actives 1.1% (n = 330,000). AID 652115; in the data active = inhibition above about 15%; inconclusive = no clear call, values can overlap the other calls
Target sequence (Q9NXA8 whole entry, looked up): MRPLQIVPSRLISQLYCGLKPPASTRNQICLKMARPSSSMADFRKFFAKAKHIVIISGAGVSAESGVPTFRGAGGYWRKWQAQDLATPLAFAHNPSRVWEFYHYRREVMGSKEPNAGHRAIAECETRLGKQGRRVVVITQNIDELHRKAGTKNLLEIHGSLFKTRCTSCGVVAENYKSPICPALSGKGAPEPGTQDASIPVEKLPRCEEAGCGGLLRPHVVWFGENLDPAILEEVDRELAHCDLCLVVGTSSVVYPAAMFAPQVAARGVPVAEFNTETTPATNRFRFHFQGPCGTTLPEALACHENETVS
PGC1a acetyl inh: lowers PGC1a acetylation signal in U2OS cells. AlphaScreen anti-acetyl-lysine; with virally co-expressed GCN5 acetyltransferase. actives 0.17% (n = 350,000). inhibition, % at 15.6 µM;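 active = every replicate shows inhibition of at least 40%; inconclusive = mean inhibition at least 40% but some replicate below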
DENV2 CPE: protects cells from dengue virus 2 cytopathic effect; DENV2-infected cells, cytopathic effect rescue, plate reader; CPE inhibition, % at 9.99 µM; actives 1.7% (n = 350,000); AID 651640; in the data active = CPE inhibition above about 20%, passing the limit was not always enough; inconclusive = no clear call, values can overlap the other calls; tested in BHK-21 cells
Statin myotox sup: suppressors of simvastatin-induced myotoxicity in C2C12 myotubes; ATP luminescence, 48 h; scaled: DMSO 0, geranylgeraniol control 100; rescue of ATP level, % at 7.49 µM; actives 0.78% (n = 330,000);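 active = mean ATP rescue above about 67%, or every replicate alone reaching that limit, limit read from the data, passing the limit was not always enough; inconclusive = no clear call, values can overlap the other calls; inactive = mean under the limit and some replicate under it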;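 also: myotubes were challenged with 10 µM simvastatin during compound exposure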
Numbers stand for hits; 0 = inactive; ? = inconclusive; - = no result given; ! = not confirmed by another sample.

SMILES	S100A4 MyoIIA	SIRT5 block	PGC1a acetyl inh	DENV2 CPE	Statin myotox sup
COc1ccc(NC(=O)Nc2ccc3c(c2)C(=O)N([C@@H](C)CO)C[C@@H](C)[C@H](CN(C)C(=O)C2CCCCC2)OCCCC[C@@H](C)O3)cc1	0	0	0	22	0
CCCNC(=O)[C@H]1[C@H](CO)[C@H]2Cn3c(ccc(C4=CCCC4)c3=O)[C@H]2N1CCC	0	0	0	0	0
COc1cccc(NC(=O)c2cccc(OC)c2OC)c1	-	-	0	-	116.2
CS(=O)(=O)N1c2ccccc2[C@]2([C@@]34C[C@H]5C(=O)N[C@@H](Cc6ccccc6)C(=O)N5[C@@H]3N(S(C)(=O)=O)c3ccccc34)C[C@H]3C(=O)N[C@@H](Cc4ccccc4)C(=O)N3[C@H]12	0	33	-	0	-
C[C@@H]1CCCCO[C@H](CN(C)C(=O)c2ccccc2)[C@H](C)CN([C@@H](C)CO)C(=O)c2cc(NC(=O)CCCCCC(=O)Nc3ccccc3N)ccc2O1	0	0	0	20.3	-
Cc1noc(C)c1NC(=O)N(C)C[C@H]1Oc2ccc(NS(=O)(=O)c3cn(C)cn3)cc2CC(=O)N([C@H](C)CO)C[C@@H]1C	0	0	0	47.9	0
C[C@H]1CN([C@@H](C)CO)C(=O)c2cc(NC(=O)CCCCCC(=O)Nc3ccccc3N)ccc2O[C@H]1CN(C)Cc1ccc(Cl)c(Cl)c1	0	21	0	0	0
CC=Cc1ccc2n(c1=O)C[C@H]1[C@H](CO)[C@@H](C(=O)Nc3nccs3)N(C(=O)CC)[C@@H]21 (mixture of isomers)	0	0	-	58	0
O=C(CN1CCOCC1)N1CC2(C1)[C@@H](c1ccccc1)[C@@H](CO)N2Cc1ccc(F)cc1	0	0	0	0	-
C[C@@H]1CN([C@@H](C)CO)S(=O)(=O)c2ccc(C#CCN(C)C)cc2O[C@H]1CN(C)Cc1ccccc1	0	0	0	24	0
C[C@@H]1CCCCO[C@@H](CN(C)C(=O)C2CCCCC2)[C@@H](C)CN([C@H](C)CO)C(=O)c2cc(NC(=O)Nc3ccccc3)ccc2O1	0	0	0	0	-
O=C(C[C@@H]1CC[C@H]2[C@@H](COC[C@@H](O)CN2Cc2ccc(Oc3ccccc3)cc2)O1)N1CCCCC1	0	0	0	0	0
CN(C)C(=O)c1ccc(-c2ccc([C@H]3[C@@H](C#N)N(C(=O)C4CCCC4)[C@H]3CO)cc2)cc1	0	0	0	22	0
CC(C)C#Cc1cnc2c(c1)C(=O)N([C@H](C)CO)C[C@@H](C)[C@H](CN(C)C(=O)Nc1cccc(F)c1)O2	0	0	0	0	0
COc1ccccc1-c1cn(CC[C@H]2CC[C@@H](NC(=O)C3CCCC3)[C@@H](CO)O2)nn1	0	0	0	0	-
Cc1ccc(CN2CCN(Cc3cn(C(C)C)c4ccccc34)CC2CCO)o1 (centres undefined)	0	0	0	0	0
O=C(NC[C@H]1CC[C@H]2[C@H](CN2Cc2cccc(Cl)c2)O1)C1CCOCC1	0	0	0	58	-
Cc1noc(C)c1NC(=O)N(C)C[C@@H]1Oc2c(NC(=O)Nc3ccc(C(F)(F)F)cc3)cccc2C(=O)N([C@H](C)CO)C[C@@H]1C	0	0	0	0	0
COc1cc2c(c(OC)c1OC)[C@@]1(c3ccccc3)CCCC[C@H]1[C@@H]2NC(=O)C(F)(F)F	0	0	-	24	-
C=CCOC(=O)[C@H]1[C@@H]2C(=O)O[C@@H](c3ccccc3)[C@@H](c3ccccc3)N2[C@@H](c2ccc(OCCOC(=O)[C@@H]3C[C@@H]4C(=O)NCC(=O)N4[C@@H]3c3cccc(OCCO)c3)cc2)[C@]12C(=O)Nc1ccc(I)cc12	0	0	0	0	-
CC(=O)NC[C@@H]1[C@H](c2ccc(-c3ccccc3F)cc2)[C@H](CO)N1C(=O)C1CC1	0	0	0	0	0
CO[C@@H]1CN(C)C(=O)c2ccc(NS(=O)(=O)c3cn(C)cn3)cc2OC[C@H](C)N(CCC(F)(F)F)C[C@H]1C	0	0	0	0	-
CCC(=O)N1CC2(C1)CN(C(=O)Nc1ccc(F)cc1)[C@H](CO)c1c2c2ccc(OC)cc2n1C	-	-	0	80	-
C[C@H](CO)N1C[C@H](C)[C@H](CN(C)C(=O)Nc2ccccc2C(F)(F)F)OCc2cnnn2CCCC1=O	0	16	0	0	0
COc1ccccc1/C=C1\C(=O)Nc2ccccc21	0	15.5	0	?	0
SMILES	S100A4 MyoIIA	SIRT5 block	PGC1a acetyl inh	DENV2 CPE	Statin myotox sup
COc1ccc(CCN(C)C2CCCN(S(=O)(=O)N(C)C)C2)cc1OC (centres undefined)	0	15	-	0	0
COc1ccc(S(=O)(=O)N(C)C[C@H]2OCCCC[C@@H](C)Oc3ccc(NS(=O)(=O)c4cccs4)cc3C(=O)N([C@@H](C)CO)C[C@H]2C)cc1	0	0	0	23	-
C[C@H](CO)N1C[C@H](C)[C@@H](CN(C)C(=O)Nc2ccc3c(c2)OCO3)Oc2c(NC(=O)C3CC3)cccc2C1=O	0	22.4!	0	0	0
CO[C@@H]1CN(C)C(=O)c2ccc(NC(=O)NC(C)C)cc2OC[C@@H](C)N(Cc2ccc(-c3ccccn3)cc2)C[C@@H]1C	0	-	0	-	0
C[C@@H]1CN([C@H](C)CO)C(=O)c2cc(NC(=O)CCN3CCOCC3)ccc2O[C@H]1CN(C)Cc1ccccc1	0	0	-	0	0
Cn1cnc(S(=O)(=O)N2CC[C@@H]3[C@@H](CO)Nc4ccc(C#Cc5ccc(F)cc5)cc4[C@@H]32)c1	0	0	0	0	-
